Series [1] in a line: Apparent elimination half life in Sprague-Dawley rat at 3 mg/kg, iv by HPLC-MS method. The series is classed as ADME, organism-based. The arrangement: dose 3 mg/kg, route intravenous. Particulars: in vivo, read-out: betat1/2(app) (converted). The gist of the method: (§1)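 Male rats (330−380 g, 9−10 weeks), jugular vein cannula implanted 1 day before, fasted. 3 mg/kg given iv or orally (n = 3) in DMA/PEG400 30/70 v/v. Blood (150 μL) drawn at 0, 2, 5 (iv only), 15, 30 min and 1, 2, 4, 6, 8, 12, 24 h; plasma analysed by HPLC-MS; noncompartmental analysis.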

For series [2], the system named is A549. Briefly: Antitumor activity against human A549 cells xenografted in Nu-Foxn1'nu mouse assessed as reduction in tumor volume at 10 mg/kg, po administered once daily on day 1 to 10, day 15 to 19 and day 22 to 26. The series is classed as functional. The arrangement: scale not given: the % may be the effect or the level left. The gist of the method: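 Four-week-old male nude mice received 10 million A549 cells sc in the right flank. At ~60 mm³ tumours, mice were randomised (n = 8) and dosed by oral gavage in 25% DMA + 75% PEG400. Volume = a×b²/2. T/C (%) computed from day 1 and day 60 volumes versus vehicle.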
Background: A xenograft is tissue or cells of one species grown in another, often human tumour cells in immunodeficient mice.

For another series, the system named is MCF7. Nature of the series: Induction of c-Jun protein accumulation in human MCF7 cells incubated for 24 hrs by Western blotting. The series is classed as functional, cell-based.
For series [3], the system named is RAW264.7. Nature of the series: Antiinflammatory activity in mouse RAW264.7 cells assessed as inhibition of LPS-induced nitric oxide production incubated for 18 hrs by nitrate/nitrite assay. The series is classed as functional, cell-based. The note with it: RAW264.7, 18 h. The gist of the method: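 RAW264.7 seeded 65000 cells/well, cultured 24 h, then medium replaced with complete medium containing IFNγ (20 ng/mL)/LPS (5 μg/mL) plus compound at various concentrations for 18 h; nitric oxide measured by Nitrate/Nitrite kit. EC50 as mean of at least three experiments, each in duplicate.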

Series [4] has as its system NCI-H460. Nature of the series: Induction of c-Jun protein accumulation in human NCI-H460 cells incubated for 24 hrs by Western blotting. The series is classed as functional, cell-based. (Immunoblotting shows a protein as a band on a membrane.)
The test system of series [5] is RAW264.7. Nature of the series: Reduction in LPS/INFgamma-induced COX2 protein expression in mouse RAW264.7 cells incubated for 20 hrs by Western blotting. The series is classed as functional, cell-based. In a few lines: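 LPS/IFNγ-stimulated RAW264.7 cells treated with compound for 20 h. iNOS, COX-2 and GAPDH detected by Western blot; representative of at least three independent experiments.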

For series [6], the system named is A549. Nature of the series: Down regulation of cyclin A2 expression in human A549 cells incubated for 24 hrs by Western blotting. The series is classed as functional, cell-based.
In series [7] the test system is Transmissible gastroenteritis virus. Briefly: Antiviral activity against Transmissible gastroenteritis virus infected in ST cells assessed as reduction in caspase-3 activation pre-treated before virus infection measured 16 hrs post virus infection by Western blotting. In kind it is functional, organism-based. The gist of the method: (§2)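 ST cells pretreated with compound, then infected with TGEV. Western blot for nucleocapsid (N) protein, caspase 3 (cleavage of procaspase 3) and GAPDH at 16 hpi. Representative of at least three independent experiments.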

The subject of the next series is NUGC-3. Nature of the series: Growth inhibition of human NUGC3 cells. The series is classed as functional. The gist of the method: (§3)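 Cells seeded per well: NUGC-3 4500, HONE-1 6000, MCF-7 6500, NCI-H460 2500, HepG2 10000, A549 5000; A549 grown in RPMI 1640 with 2 g/L NaHCO₃, 2 mM L-glutamine and 10% FBS. GI₅₀ = concentration giving 50% growth inhibition, mean of at least three experiments each in duplicate. Paclitaxel served as positive control.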

Series [8] has as its system Transmissible gastroenteritis virus. Briefly: Antiviral activity against Transmissible gastroenteritis virus infected in ST cells pre-treated 2 hrs before virus infection measured 6 hrs post virus infection by immunofluorescent assay. The series is classed as functional, organism-based. The note with it: Alphacoronavirus 1, ST. The gist of the method:
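ST cells, with or without 2 h compound pretreatment (10 concentrations), infected with TGEV at MOI 10. Immunofluorescence with anti-spike and anti-nucleocapsid antibodies at 6 hpi. EC50 from dose–response curves, mean of at least three experiments, each in duplicate.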

Series [9] is described as follows: Cytotoxicity against mouse RAW264.7 cells. The series is classed as cell-based. In a few lines:
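RAW264.7 cells stimulated with LPS/IFNγ and compound-treated in parallel with the NO assay; CC50 taken as concentration giving 50% inhibition of cell growth. Mean of at least three experiments, each in duplicate.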

Series [10] is described as follows: Volume of distribution at steady state in Sprague-Dawley rat at 3 mg/kg, iv by HPLC-MS method. The series is classed as ADME, organism-based. The arrangement: dose 3 mg/kg, route intravenous. Particulars: in vivo, read-out: Vdss. The gist of the method:
as §1

The subject of series [11] is NCI-H460. Briefly: Growth inhibition of human NCI-H460 cells. In kind it is functional. The gist of the method: as §3
Series [12] can be described thus: Growth inhibition of human HONE1 cells. The series is classed as functional. In a few lines:
as §3

Series [13] deals with Mus musculus. Nature of the series: Toxicity in Nu-Foxn1'nu mouse assessed as effect on motor coordination at 10 mg/kg, po administered once daily on day 1 to 10, day 15 to 19 and day 22 to 26 measured during day 58 to 61 post dose by rotarod test. The arrangement: dose 10 mg/kg, route oral. Particulars: in vivo. The series is classed as organism-based. In a few lines: (§4)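 Male nude mice already used in the A549 xenograft study (oral dosing, vehicle 25% DMA + 75% PEG400). Groups: vehicle (n = 8), 5 mg/kg (n = 7), 10 mg/kg (n = 8), plus untreated nontumor mice (n = 5). Rota-rod training on day 58, testing on days 59–61, rod accelerating 2 to 30 rpm over 300 s. Read-out was latency to fall, 300 s cutoff.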
(In general: Falling from the rotarod earlier than controls is read as motor impairment.)

In a further series the test system is HepG2. Nature of the series: Growth inhibition of human HepG2 cells. In kind it is functional. The gist of the method:
as §3

A short description of series [14]: Tmax in Sprague-Dawley rat at 3 mg/kg, po by HPLC-MS method. The series is classed as ADME, organism-based. The arrangement: dose 3 mg/kg, route oral. Particulars: in vivo. The gist of the method:
as §1

The nature of series [15]: Clearance in Sprague-Dawley rat at 3 mg/kg, iv by HPLC-MS method. In kind it is ADME, organism-based. The arrangement: dose 3 mg/kg, route intravenous. Particulars: in vivo. In a few lines: as §1
In series [16] the test system is Transmissible gastroenteritis virus. Briefly: Antiviral activity against Transmissible gastroenteritis virus infected in ST cells assessed as reduction in N-protein expression pre-treated before virus infection measured 16 hrs post virus infection by Western blotting. In kind it is functional, organism-based. The gist of the method: as §2
Another series deals with Murine hepatitis virus. Nature of the series: Antiviral activity against Murine hepatitis virus JHM infected in mouse DBT cells assessed as reduction in virus-induced cytopathic effect at 0.05 to 0.5 uM pre-treated 1 hr before virus infection and measured 24 hrs post infection by phase contrast microscopy. The series is classed as functional, organism-based. In a few lines: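 DBT cells (2.8 × 10⁵/well) seeded the day before infection in DMEM with 2% FBS. Compound added 1 h before MHV-JHM at MOI 0.005 (virus grown in BNL CL.2 cells). Cytopathic effect viewed by phase contrast and N protein by immunofluorescence at 24 hpi.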

The subject of series [17] is Mus musculus. Nature of the series: Toxicity in Nu-Foxn1'nu mouse assessed as effect on motor coordination at 5 mg/kg, po administered once daily on day 1 to 10, day 15 to 19 and day 22 to 26 measured during day 58 to 61 post dose by rotarod test. In kind it is organism-based. The arrangement: dose 5 mg/kg, route oral. The note with it: in vivo. In a few lines:
as §4

The test system of series [18] is A549. Nature of the series: Induction of c-Jun protein accumulation in human A549 cells incubated for 24 hrs by Western blotting. In kind it is functional, cell-based.
Another series has as its system Rattus norvegicus. Nature of the series: Antiinflammatory activity against Sprague-Dawley rat assessed as reduction in carrageenan-induced hind paw edema at 5 mg/kg, ip. In kind it is functional. Particulars: route intraperitoneal. The arrangement: scale not given: the % may be the effect or the level left. The gist of the method: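 Female Sprague−Dawley rats (193−214 g, 8−9 weeks, n = 5) dosed ip 1 h before subplantar injection of 100 μL 1% carrageenan in saline into the left hind paw. Vehicle group received DMSO (100 μL); indomethacin served as positive control. Inhibition of 30% or more counted as significant.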

Series [19] can be described thus: Solubility in DMSO. The series is classed as physicochemical. The gist of the method: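 Compound dissolved in DMSO with sonication; maximal volume before precipitation measured and used to calculate saturation solubility.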

≈ marks a conversion by molar mass, not a printed value. Calls of active or inactive are those of the source. Some results are limits rather than exact numbers.

The term EC50 denotes the concentration needed to bring the measured effect to its halfway point. Broadly, the GI50 is the concentration that inhibits growth by half. The CC50 is the concentration that lowers cell viability or growth by half. As a reminder, the Tmax is the time from dosing to the highest level. In general, clearance refers to the volume of plasma or blood freed of the substance per unit of time. A word on the solubility: it is the concentration that dissolves in the medium under given conditions.

As for `CCN1Cc2c(c3ccc(OC)cc3c3cc(OC)c(OC)cc23)C(O)C1` (centres undefined), in series [1], the half-life was 48 min. Also, the Activity in the series with A549 [2] is 61%; with Mus musculus [13], “Non-toxic”; in the series with Mus musculus [17], “Non-toxic”; in the series with Rattus norvegicus, >60%. Also, the outcome (with MCF7; in the series on NCI-H460 [4]; in the series on RAW264.7 [5]; in the series on A549 [6]; in [7]; in series [16]) was Active. Further, the result with Murine hepatitis virus and in the series on A549 [18] was Active. The EC50 in the series with RAW264.7 [3] is 70 nM; in series [8], 40 nM. The GI50 in the series on NUGC-3 is 30 nM; with NCI-H460 [11], 20 nM; in [12], 60 nM; in the series on HepG2, 40 nM. Also, the midpoint of cytotoxicity in series [9], the CC50, lay at 240 nM. Besides, the Vd in series [10] came out at 2.7 L/kg. In series [14], the Tmax is 18 min. This compound also had a clearance in series [15] of 51.8 mL/min/kg. In series [19], this compound displayed a solubility of 60.5 mM (≈ 22.2 mg/mL).

The values above are taken from ChEMBL document CHEMBL2177013, “Synthesis and biological evaluation of tylophorine-derived dibenzoquinolines as orally active agents: exploration of the role of tylophorine e ring on biological activity” (J Med Chem, 2012).
